# Only some compounds are listed: those with a hit (about 1.6% of all), similar ones and a draw of the others.
# RBBP9 inhibitor – blocks human serine hydrolase RBBP9; O75884; recombinant RBBP9, FP-Rh probe fluorescence polarization; inhibition, % at 7.94 µM; 220,000 compounds, 0.2% hits; AID 1515;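 active means inhibition above the campaign mean of all tested compounds plus 3 SD, cut at about 14% in these data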;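 further: plate controls were DMSO wells with RBBP9 for no effect and wells lacking RBBP9 protein for full effect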
# Target sequence (O75884 whole entry, looked up): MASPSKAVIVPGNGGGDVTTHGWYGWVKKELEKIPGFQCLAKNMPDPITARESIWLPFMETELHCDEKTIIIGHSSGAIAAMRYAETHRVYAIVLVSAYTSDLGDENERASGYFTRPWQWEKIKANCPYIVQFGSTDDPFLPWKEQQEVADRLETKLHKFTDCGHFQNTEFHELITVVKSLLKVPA
#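 Measured by: FP readout at 525/598 nm; material: recombinant human RBBP9; also added: Serine-hydrolase probe FP-Rh, 375 nM pre-mixing; medium: Tris buffer pH 8.0, NaCl, Pluronic; replication: one well per compound; doses: one concentration, 7.94 µM nominal, 0.794% DMSO; timing: preincubation 30 min plus labeling 45 min at 25 °C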
# PABP polyA inh – PABP-poly(A) binding inhibition; P11940; 290,000 compounds, 1% hits; calls only at 35 µM; PABP-poly(A) RNA binding, fluorescence polarization;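 further: calls also rest on retests at 20 µM and on dose response follow-up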
# eIF4H FP inh – inhibitors of RNA binding by human eIF4H | eIF4H fluorescence polarization binding assay | inhibition, % at 35 µM | 290,000 compounds, 0.94% hits | AID 2012;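 further: calls also rest on retests at 20 µM and on dose response follow-up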
# TCR-CD3 inh – inhibitors of human TCR-CD3 interaction. TAMRA-labeled TCR probe fluorescence, biochemical. inhibition, % at 9.4 µM. 360,000 compounds, 0.37% hits; in the data active means inhibition above about 19%;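 further: recombinant mutant TCR 2C K166C tagged with TAMRA read by polarization; 0% = receptor in buffer alone and 100% = receptor with positive control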
# MLLE-PAM2 inh – blocks PAM2 peptide binding to the PABP1 MLLE domain | P11940 | GST-MLLE / FITC-PAM2 fluorescence polarization | inhibition, % at 20 µM | 360,000 compounds, 0.36% hits; in the data active means inhibition above about 35%, passing the limit was not always enough;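 further: plate controls were DMSO wells with GST-MLLE for no effect and wells lacking GST-MLLE protein for full effect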
# RBBP9 inh conf – confirmation of human RBBP9 inhibitors; shares compounds with RBBP9 inhibitor; recombinant RBBP9, FP-Rh probe fluorescence polarization; inhibition, % at 7.94 µM; 410 compounds, 36% hits;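 active means inhibition above the hit cutoff derived for the primary screen, cut at about 15% in these data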;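 further: 0% = RBBP9 with DMSO and 100% = wells lacking RBBP9 protein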
# * = called active by the depositor; i = inactive; ? = inconclusive; · = not tested or not shown; + = active, no number. Unless noted, how the calls were made is not given here.
SMILES,RBBP9 inhibitor,PABP polyA inh,eIF4H FP inh,TCR-CD3 inh,MLLE-PAM2 inh,RBBP9 inh conf
COc1cc(CN2CCN(c3ncc(Cc4ccccc4)cn3)CC2)cc(OC)c1,·,·,·,-1,·,·
O=C1C=CC(=O)N1CCNc1ncc(C(F)(F)F)cc1Cl,33*,i,9,-5,26,31*
CCOC(=O)c1nn(-c2ccc(C)c(C)c2)c(=O)c2c(N)scc12,18*,i,-2,-22,-26,38*
Cc1cc2ccccn2c1C(=O)c1nc(NCc2ccccc2)ncc1Cl,-8,i,-4,7,12,·
Cc1cc2c(c(=O)o1)[C@@]1(C(=O)N(C)c3cc(Br)ccc31)C1=C(CCCC1=O)O2,·,·,·,-4,·,·
COc1ccc(C(=O)c2ccc(OC)c3cccc(O)c23)cc1OC,4,i,-8,-1,12,·
CCC(=O)Nc1ccc(-c2nnc(SCC(=O)Nc3nccs3)n2C)cc1,-1,+,12,-6,-118,·
CCCCNc1c2c3c(cccc3n(C)c1=O)C(=O)c1ccccc1-2,24*,i,?,·,i,30*
CCCN(CC#CC(O)(c1ccccc1)c1cccnc1)CCC (stereo not given),22*,i,-2,4,2,9
N=C1/C(=C/c2ccc(Br)o2)C(=O)N=C2SC(CC(=O)N3CCCC3)=NN12,·,·,·,8,-23,·
O=c1[nH]c(/C=C\c2cccc(O)c2)nc(O)c1[N+](=O)[O-],·,i,5,-5,11,·
O=[N+]([O-])c1ccc(Cl)c(C2Nc3cccc4cccc(c34)N2)c1,35*,+,97*,-9,22,37*
COc1ccc(OC)c(CCNC(=O)Cn2cccc2C(=O)c2ccccc2C)c1,15*,i,-9,-6,-18,0
Cc1ccnc(SCc2cc(=O)c(OC(=O)c3cccs3)co2)n1,0,i,-4,-5,26,·
Cc1c(O)ccc(/C(Cc2ccc3ccccc3n2)=N\O)c1O,41*,i,2,-4,1,47*
CCNC(=O)N(C)[C@H]1C[C@H]2c3[nH]c4c(-c5ccccc5)cccc4c3CCN2C(=O)[C@H]1[C@H](C)O,·,·,·,9,·,·
CCC(CC)C(=O)Nc1cccc(C(=O)Nc2ccc(S(N)(=O)=O)cc2)c1,0,i,-5,4,11,·
O=C(O)c1ccc2c3c(cccc13)C(=O)N(c1ccccc1)C2=O,-3,i,81,10,0,·
Oc1ccc(NC(=S)N=Nc2c(O)[nH]c3ccc(Br)cc23)cc1,53*,i,7,-2,29,22*
CCCC(=O)C1=C(O)C(C(=O)OC)C(C)(C)CC1=Nc1ccc(N)cc1 (stereo not given),1,i,10,0,-18,·
CCOC(=O)C(C(C)=O)c1c(Br)c(O)c(O)c2c(C(=O)c3ccc(C)cc3)coc12 (stereo not given),24*,i,4,-1,-98,17*
Cc1ccccc1-c1ccc2c(c1)[C@@H]1C[C@H](N(C)C(=O)Nc3ccccc3)[C@H]([C@H](C)O)CN1CC2,·,·,·,-4,·,·
COC(=O)[C@]12C[C@H](CC(=O)NCC34CC5CC(CC(C5)C3)C4)C(=O)N(Cc3ccccc3)C1=C[C@H](C(C)(C)C)O[C@@H]2C,·,·,·,0,·,·
CCCCCCCCN1C(=O)[C@@H](CC(=O)N2CCC(c3ccccc3)CC2)C[C@@]2(C(=O)OC)C1=C[C@H](C(C)(C)C)O[C@@H]2C,·,·,·,-2,·,·
CCc1ccc(NSc2ccccc2[N+](=O)[O-])cc1,16*,i,-16,9,13,5
SMILES,RBBP9 inhibitor,PABP polyA inh,eIF4H FP inh,TCR-CD3 inh,MLLE-PAM2 inh,RBBP9 inh conf
CC(C)C[C@@H]1NC(=O)[C@@H]2CSCCS(=O)(=O)N2C1=O,·,·,·,0,·,·
CC1CCCC(C)N1C(=O)COC(=O)C(Cc1ccccc1)NC(=O)c1cccs1 (stereo not given),16*,i,9,6,-8,0
NC(=O)CSc1nc2ccccc2nc1SCC(N)=O,-6,i,-11,3,9,·
COC(=O)c1cc(NC(=S)N2CCN(C(=O)C3CCCO3)CC2)cc(C(=O)OC)c1 (stereo not given),21*,i,-10,-2,-27,3
COc1ccc(C(=O)NCC2CCN(C(=O)C(=O)c3cc4ccccc4o3)CC2)c(OC)c1,·,·,·,-2,·,·
CCS(=O)(=O)NCc1ccc2c(c1)cc(C)n2C,-4,i,36,13,8,·
CCC(c1nc2ccccc2[nH]1)n1c(-c2ccc3cc[nH]c3c2)nc2ccccc21 (stereo not given),·,·,·,1,·,·
CCc1cc2c(nc1CC)CCCN2S(=O)(=O)c1cccs1,·,·,·,7,·,·
COC(=O)CSc1ncnc2c1sc1nc3c(cc12)COC(C)(C)C3,9,i,+,2,-9,·
O=c1cc(-c2ccccc2)oc2c1ccc1ccccc12,·,·,·,1,·,·
O=C(O)C(O)c1ccccc1 (stereo not given),-1,i,-8,1,-7,·
Nc1nc(SCC(=O)N2CCCCCC2)[nH]c(=O)c1NC(=O)c1ccco1,15*,i,-3,2,30,64*
Cc1noc(N)c1C1(O)C(=O)N(C(C)C)c2ccccc21 (stereo not given),16*,i,1,2,7,10
COCCOC(=O)C1=C(C)NC(=O)N(C(C)=O)C1c1ccc(Cl)cc1 (stereo not given),15*,i,-12,3,5,8
Cc1ccccc1NC(=O)c1sc2nc3c(c(-c4ccco4)c2c1N)CCCC3,15*,i,20,0,11,7
O=C(NCC1CCN(C(=O)C(=O)c2cccs2)CC1)c1ccncc1,·,·,·,5,·,·
COC(=O)C1=C(C)N(Cc2cccc(C(F)(F)F)c2)C(=NCc2cc(OC)c(OC)c(OC)c2)NC1c1ccc(Cl)cc1 (stereo not given),·,·,·,18,·,·
NNC(=O)c1cc(-c2ccc(N)cc2)nc2ccc(Br)cc12,15*,i,-3,-2,-10,69*
CCC(=O)N=c1n(C)c2ccccc2n1CCOc1ccccc1,16*,i,4,1,-6,6
CCOC(=O)c1c(C)[nH]c(N=Nc2ccccc2)c1C,15*,i,-2,4,7,6
O=C(O)c1ccc(N/N=C/c2cn(Cc3ccccc3F)c3ccccc23)cc1,17*,i,21,1,-11,11
CC(Nc1nc(-c2ccc(F)cc2)cs1)c1nc2cc(Cl)c(Cl)cc2n1CCCO (stereo not given),·,·,·,5,-5,·
O=C(O)CN1CCN(Cc2ccccc2Cl)C1=O,16*,·,·,-4,-6,2
CCN(CC)c1ccc2cc(C(=O)Nc3cccnc3N3CCOCC3)c(=O)oc2c1,·,+,63*,·,·,·
C[N+]1(CC2COC3(CCCCC3)O2)CCCC1 (stereo not given),-1,i,9,1,-112,·
COC(=O)[C@]12C[C@H](CC(=O)NCc3ccc(OC)c(OC)c3)C(=O)N(CCc3ccc(OC)c(OC)c3)C1=C[C@H](C(C)(C)C)O[C@@H]2C,·,·,·,1,·,·

# From PubChem
